Key:
[1] = tested on: Vero; test: In vitro cytotoxicity expressed as conc. that inhibits 50% of VERO(monkey kidney) cell proliferation; assay type: functional, cell-based; details: Chlorocebus sabaeus
In short: (§1)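 KB and VERO monolayers in medium 199 with 10% newborn calf serum, 12 × 10^4 cells seeded per well. Serial dilutions from a DMSO or water stock were added at seeding, with final DMSO below 1%. Cultures were held 48 h at 37 °C in 5% CO2. Viability was then measured after 18 h in neutral red medium, SDS lysis and dye absorbance at 540 nm.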

[2] = species: Homo sapiens; test: In vitro cytotoxicity expressed as conc. that inhibits 50% of KB (human) cell proliferation; assay type: functional; in short: as §1
[3] = tested on: K562; test: In vitro cytotoxicity expressed as concentration that inhibits 50% of K562S (sensitive clone)cell proliferation; assay type: functional, cell-based; details: Homo sapiens
[4] = tested on: K562; test: In vitro cytotoxicity expressed as concentration that inhibit 50% of K562R (resistant clone) cell proliferation; assay type: functional, cell-based; details: Homo sapiens
[5] = tested on: HCT-116; test: In vitro cytotoxicity expressed as concentration that inhibits 50% of HCT(human colon carcinoma)116 cell proliferation; assay type: functional, cell-based
[6] = tested on: U-87 MG; test: In vitro cytotoxicity expressed as concentration that inhibits 50% of U87 (glioblastoma) sensitive variant cell proliferation; assay type: functional, cell-based, U-87MG ATCC; details: Homo sapiens
In short: (§2)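 Cells were kept at 37 °C in sealed dishes of MEM with 10% heat-inactivated FCS plus glutamine, penicillin, streptomycin and gentamycin. […] Cells were plated at 10 000 cells/mL for 24 h, then given nine concentrations from 10^-5 to 10^-9 M. Growth was read by MTT colorimetric assay.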

[7] = tested on: T-24; test: In vitro cytotoxicity expressed as concentration that inhibits 50% of T24 (bladder) sensitive variant cell proliferation; assay type: functional, cell-based; details: Homo sapiens; in short: as §2
[8] = tested on: T-24; test: In vitro cytotoxicity expressed as concentration that inhibits 50% of T24 (bladder) resistant variant cell proliferation; assay type: functional, cell-based; details: Homo sapiens; in short: as §2
[9] = tested on: HCT-15; test: In vitro cytotoxicity expressed as concentration that inhibits 50% of HCT 15 (colon) resistant variant cell proliferation; assay type: functional, cell-based; details: Homo sapiens; in short: as §2
[10] = In vitro cytotoxicity expressed as concentration that inhibits 50% of U373 (glioblastoma) resistant variant cell proliferation; assay type: functional, cell-based, U-373MG ATCC; details: Homo sapiens, U373 MG; in short: as §2
[11] = (§3) In vitro cytotoxicity expressed as concentration that inhibits 50% of J82 (bladder) resistant variant cell proliferation; assay type: functional; details: Homo sapiens; in short: as §2
[12] = tested on: U-87 MG; test: In vitro cytotoxicity expressed as concentration that inhibits 50% of U87 (glioblastoma) resistant variant cell proliferation; assay type: functional, cell-based, U-87MG ATCC; details: Homo sapiens; in short: as §2
[13] = tested on: K562; test: In vitro cytotoxicity expressed as concentration that inhibits 50% of K562R (resistant clone) cell proliferation; assay type: functional, cell-based; details: Homo sapiens
[14] = tested on: LoVo; test: In vitro cytotoxicity expressed as concentration that inhibits 50% of LoVo (colon) resistant cell proliferation; assay type: functional, cell-based; details: Homo sapiens; in short: as §2
[15] = In vitro cytotoxicity expressed as concentration that inhibits 50% of J82 (bladder) sensitive variant cell proliferation; assay type: functional; details: Homo sapiens; in short: as §2
[16] = tested on: U373 MG; test: In vitro cytotoxicity expressed as concentration that inhibits 50% of U373 (glioblastoma) sensitive variant cell proliferation; assay type: functional, cell-based, U-373MG ATCC; details: Homo sapiens; in short: as §2
[17] = tested on: HCT-15; test: In vitro cytotoxicity expressed as concentration that inhibits 50% of HCT 15 (colon) sensitive variant cell proliferation; assay type: functional, cell-based; details: Homo sapiens; in short: as §2
[18] = tested on: LoVo; test: In vitro cytotoxicity expressed as concentration that inhibits 50% of LoVo (colon) sensitive variant cell proliferation; assay type: functional, cell-based; details: Homo sapiens; in short: as §2
[19] = as §3; assay type: functional; details: Homo sapiens; in short: as §2; remark: listed apart in the source

Row | SMILES | IC50 [1] | IC50 [2] | IC50 [3] | IC50 [4] | IC50 [5] | IC50 [6] | IC50 [7] | IC50 [8] | IC50 [9] | IC50 [10] | IC50 [11] | IC50 [12] | IC50 [13] | IC50 [14] | IC50 [15] | IC50 [16] | IC50 [17] | IC50 [18] | IC50 [19]
1 | CO[C@H]1Nc2ccccc2C(=O)N2C=C(/C=C/C(=O)N(C)C)C[C@@H]12 | 75 nM | 86 nM | 85 nM | 120 nM | 50 nM |  |  |  |  |  |  |  |  |  |  |  |  |  | 
2 | COc1cccc2c1C(=O)c1c(O)c3c(c(O)c1C2=O)C[C@@](O)(C(=O)CO)C[C@@H]3O[C@H]1C[C@H](N)[C@H](O)[C@H](C)O1 [DOXORUBICIN] | 5000 nM | 100 nM | 50 nM |  |  | 60 nM | 20 nM | > 10000 nM | 80 nM | 130 nM | > 10000 nM | 140 nM | 7000 nM | 80 nM | 30 nM | 10 nM | 50 nM | 8 nM | 
3 | CO[C@@]12[C@H](COC(N)=O)C3=C(C(=O)C(C)=C(N)C3=O)N1C[C@@H]1N[C@@H]12 [MITOMYCIN] |  | 500 nM |  |  |  |  |  |  |  |  |  |  |  |  |  |  |  |  | 
4 | CO[C@H]1Nc2cc3c(cc2C(=O)N2C=C(/C=C/C(=O)N(C)C)C[C@@H]12)OCO3 | 20 nM | 5 nM | 50 nM |  | 20 nM | 40 nM | 10 nM | 10 nM | 7 nM | 37 nM | 10 nM | 38 nM | 30 nM | 9 nM |  | 30 nM | 8 nM | 9 nM | 10 nM
5 | CN(C)C(=O)/C=C/C1=CN2C(=O)c3cc4c(cc3NC(S(=O)(=O)O)[C@@H]2C1)OCO4 (some centres not stated) [SODIUM BISULFITE ADDUCT] | 50 nM | 50 nM |  |  | 25 nM |  |  |  |  |  |  |  |  |  |  |  |  |  | 

— ChEMBL document CHEMBL1134670, “Synthesis and cytotoxicity on sensitive and doxorubicin-resistant cell lines of new pyrrolo[2,1-c][1,4]benzodiazepines related to anthramycin” (J Med Chem, 2001)
